According to ChEMBL document CHEMBL3046016, “Antifeedant and growth inhibitory effects of some neo-clerodane diterpenoids isolated from Clerodendron species (Verbenaceae) on Earias vitella and Spodoptera litura” (2003):

Assays:
Type in all cases: functional
Earias vittella [1] = experiment: Insecticidal activity against third-instar larval stage of Earias vitella assessed as larval mortality at 5 ug/cm3 administered through artificial diet containing Abelmoschus esculentus seed powder (reference value: 4%)
Spodoptera litura [2] = experiment: Insecticidal activity against pupal stage of Spodoptera litura in compound-treated castor leaves assessed as pupal mortality at 5 ug/cm2 relative to control
Spodoptera litura [3] = experiment: Insecticidal activity against pupal stage of Spodoptera litura in compound-treated castor leaves assessed as pupal duration time at 5 ug/cm2 (reference value: 9.2 +/- 0.74 days)
Spodoptera littoralis = experiment: Antifeedant activity against Spodoptera littoralis assessed as decrease in diet consumption at 200 ppm after 2 hr by leaf disk assay relative to control; parameters: scale not given: the % may be the effect or the level left
Spodoptera litura [4] = experiment: Insecticidal activity against pupal stage of Spodoptera litura in compound-treated castor leaves assessed as pupal weight at 10 ug/cm2 (reference value: 302.4 +/- 5.9 mg)
Spodoptera litura [5] = experiment: Insecticidal activity against pupal stage of Spodoptera litura in compound-treated castor leaves assessed as pupal duration time at 10 ug/cm2 (reference value: 9.2 +/- 0.74 days)
Earias vittella [6] = experiment: Insecticidal activity against third-instar larval stage of Earias vitella assessed as total larval duration time at 10 ug/cm3 administered through artificial diet containing Abelmoschus esculentus seed powder (reference value: 8.2 +/- 0.48 days)
Spodoptera litura [7] = experiment: Insecticidal activity against adult Spodoptera litura in compound-treated castor leaves assessed as adult deformity at 10 ug/cm2 relative to control
Earias vittella [8] = experiment: Insecticidal activity against third-instar larval stage of Earias vitella assessed as total larval duration time at 5 ug/cm3 administered through artificial diet containing Abelmoschus esculentus seed powder (reference value: 8.2 +/- 0.48 days)
Spodoptera litura [9] = experiment: Insecticidal activity against female adult Spodoptera litura in compound-treated castor leaves assessed as adult longevity time at 5 ug/cm2 (reference value: 10 +/- 0.63 days)
Spodoptera litura [10] = experiment: Insecticidal activity against adult Spodoptera litura in compound-treated castor leaves assessed as adult emergence at 10 ug/cm2 relative to control
Earias vittella [11] = experiment: Insecticidal activity against adult Earias vitella assessed as adult deformity at 10 ug/cm3 administered through artificial diet containing Abelmoschus esculentus seed powder (reference value: 4%)
Earias vittella [12] = experiment: Insecticidal activity against pupal stage of Earias vitella assessed as pupal duration time at 5 ug/cm3 administered through artificial diet containing Abelmoschus esculentus seed powder (reference value: 6.4 +/- 0.21 days)
Spodoptera litura [13] = experiment: Antifeedant activity against third-instar larval stage of Spodoptera litura in compound-treated castor leaves assessed as decrease in diet consumption at 10 ug/cm2 after 24 hr by no-choice leaf disk assay relative to acetone-treated control; parameters: scale not given: the % may be the effect or the level left
How it was run: (§1)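 Larvae were reared on castor leaves at 25 ± 2 °C. In a no-choice test, compound in acetone was painted on the abaxial side of castor leaf disks and air-dried. Five freshly molted third-instar larvae, starved 4 h, were placed per Petri dish with wet cotton. There were five replicates. After 24 h, consumed leaf area was read on a leaf area meter. %AF = 100 − (treated/control)×100.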

Spodoptera litura [14] = experiment: Insecticidal activity against adult Spodoptera litura in compound-treated castor leaves assessed as adult emergence at 5 ug/cm2 relative to control
Spodoptera litura [15] = experiment: Insecticidal activity against adult Spodoptera litura in compound-treated castor leaves assessed as adult deformity at 5 ug/cm2 relative to control
Earias vittella [16] = experiment: Insecticidal activity against third-instar larval stage of Earias vitella assessed as larval mortality at 10 ug/cm3 administered through artificial diet containing Abelmoschus esculentus seed powder (reference value: 4%)
Earias vittella [17] = experiment: Insecticidal activity against female adult Earias vitella assessed as adult longevity time at 5 ug/cm3 administered through artificial diet containing Abelmoschus esculentus seed powder (reference value: 8.6 +/- 0.48 days)
Earias vittella [18] = experiment: Insecticidal activity against pupal stage of Earias vitella assessed as pupal mortality at 5 ug/cm3 administered through artificial diet containing Abelmoschus esculentus seed powder (reference value: 8%)
Spodoptera litura [19] = experiment: Insecticidal activity against third-instar larval stage of Spodoptera litura in compound-treated castor leaves assessed as total larval duration time at 5 ug/cm2 (reference value: 12.4 +/- 0.48 days)
Earias vittella [20] = experiment: Insecticidal activity against pupal stage of Earias vitella assessed as pupal weight at 5 ug/cm3 administered through artificial diet containing Abelmoschus esculentus seed powder (reference value: 88.2 +/- 4.01 mg)
Earias vittella [21] = experiment: Insecticidal activity against pupal stage of Earias vitella assessed as pupal mortality at 10 ug/cm3 administered through artificial diet containing Abelmoschus esculentus seed powder (reference value: 8%)
Earias vittella [22] = experiment: Insecticidal activity against male adult Earias vitella assessed as adult longevity time at 10 ug/cm3 administered through artificial diet containing Abelmoschus esculentus seed powder (reference value: 8.2 +/- 0.4 days)
Earias vittella [23] = experiment: Insecticidal activity against pupal stage of Earias vitella assessed as pupal weight at 10 ug/cm3 administered through artificial diet containing Abelmoschus esculentus seed powder (reference value: 88.2 +/- 4.01 mg)
Earias vittella [24] = experiment: Insecticidal activity against adult Earias vitella assessed as adult emergence at 5 ug/cm3 administered through artificial diet containing Abelmoschus esculentus seed powder (reference value: 88%)
Spodoptera litura [25] = experiment: Insecticidal activity against pupal stage of Spodoptera litura in compound-treated castor leaves assessed as pupal weight at 5 ug/cm2 (reference value: 302.4 +/- 5.9 mg)
Spodoptera litura [26] = experiment: Insecticidal activity against third-instar larval stage of Spodoptera litura in compound-treated castor leaves assessed as larval mortality at 5 ug/cm2 relative to control
Earias vittella [27] = experiment: Antifeedant activity against third-instar larval stage of Earias vitella assessed as decrease in diet consumption at 10 ug/cm3 administered through artificial diet containing Abelmoschus esculentus seed powder after 24 hr relative to acetone-treated control; parameters: scale not given: the % may be the effect or the level left
How it was run: (§2)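 Artificial diet was modified Klein medium with bhendi (Abelmoschus esculentus) seed powder in place of alfalfa. Compound in acetone was mixed into bhendi meal 12 h before diet preparation so the solvent evaporated. One 3 g diet cube was given to five freshly molted third-instar larvae in a muslin-covered container. After 24 h the cubes were weighed. %AF = 100 − (treated/control)×100.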

Earias vittella [28] = experiment: Insecticidal activity against female adult Earias vitella assessed as adult longevity time at 10 ug/cm3 administered through artificial diet containing Abelmoschus esculentus seed powder (reference value: 8.6 +/- 0.48 days)
Spodoptera litura [29] = experiment: Insecticidal activity against pupal stage of Spodoptera litura in compound-treated castor leaves assessed as pupal mortality at 10 ug/cm2 relative to control
Earias vittella [30] = experiment: Insecticidal activity against adult Earias vitella assessed as adult deformity at 5 ug/cm3 administered through artificial diet containing Abelmoschus esculentus seed powder (reference value: 4%)
Spodoptera litura [31] = experiment: Insecticidal activity against third-instar larval stage of Spodoptera litura in compound-treated castor leaves assessed as total larval duration time at 10 ug/cm2 (reference value: 12.4 +/- 0.48 days)
Earias vittella [32] = experiment: Antifeedant activity against third-instar larval stage of Earias vitella assessed as decrease in diet consumption at 5 ug/cm3 administered through artificial diet containing Abelmoschus esculentus seed powder after 24 hr relative to acetone-treated control; parameters: scale not given: the % may be the effect or the level left; how it was run: as §2
Spodoptera litura [33] = experiment: Insecticidal activity against female adult Spodoptera litura in compound-treated castor leaves assessed as adult longevity time at 10 ug/cm2 (reference value: 10 +/- 0.63 days)
Spodoptera litura [34] = experiment: Insecticidal activity against third-instar larval stage of Spodoptera litura in compound-treated castor leaves assessed as larval mortality at 10 ug/cm2 relative to control
Spodoptera litura [35] = experiment: Antifeedant activity against third-instar larval stage of Spodoptera litura in compound-treated castor leaves assessed as decrease in diet consumption at 5 ug/cm2 after 24 hr by no-choice leaf disk assay relative to acetone-treated control; parameters: scale not given: the % may be the effect or the level left; how it was run: as §1
Spodoptera litura [36] = experiment: Insecticidal activity against male adult Spodoptera litura in compound-treated castor leaves assessed as adult longevity time at 5 ug/cm2 (reference value: 9.4 +/- 0.48 days)
Earias vittella [37] = experiment: Insecticidal activity against male adult Earias vitella assessed as adult longevity time at 5 ug/cm3 administered through artificial diet containing Abelmoschus esculentus seed powder (reference value: 8.2 +/- 0.4 days)
Earias vittella [38] = experiment: Insecticidal activity against adult Earias vitella assessed as adult emergence at 10 ug/cm3 administered through artificial diet containing Abelmoschus esculentus seed powder (reference value: 88%)
Earias vittella [39] = experiment: Insecticidal activity against pupal stage of Earias vitella assessed as pupal duration time at 10 ug/cm3 administered through artificial diet containing Abelmoschus esculentus seed powder (reference value: 6.4 +/- 0.21 days)
Spodoptera litura [40] = experiment: Insecticidal activity against male adult Spodoptera litura in compound-treated castor leaves assessed as adult longevity time at 10 ug/cm2 (reference value: 9.4 +/- 0.48 days)

In the case of `CC(=O)OC[C@@]12[C@@H](OC(C)=O)C[C@@H](C)[C@](C)([C@@H]3C[C@H]4C=CO[C@H]4O3)[C@H]1CC[C@H](OC(C)=O)[C@]21CO1` [3-EPICARYOPTIN], the mortality (Earias vittella [1]) is reported as 8%, the mortality at 5 µg/cm2 (Spodoptera litura [2]) is reported as 26.5% and the Time (Spodoptera litura [3]) is reported as 11 days. The Activity (Spodoptera littoralis) was 100%, the Activity (Spodoptera litura [4]) was 250.2 mg and the Time (Spodoptera litura [5]) was 11.8 days. For the same compound, the Time (Earias vittella [6]) was 10.3 days, the Activity (Spodoptera litura [7]) was 12.8% and the Time (Earias vittella [8]) was 10 days. It also gave a Time (Spodoptera litura [9]) of 7.2 days, an Activity (Spodoptera litura [10]) of 56.8% and an Activity (Earias vittella [11]) of 8%. It also gave a Time (Earias vittella [12]) of 8.8 days, an Activity (Spodoptera litura [13]) of 82.6% and an Activity (Spodoptera litura [14]) of 64.8%. For the same compound, the Activity (Spodoptera litura [15]) was 8.8%, the mortality (Earias vittella [16]) was 12% and the Time (Earias vittella [17]) was 6.2 days. The mortality (Earias vittella [18]) was 30%, the Time (Spodoptera litura [19]) was 14 days and the Activity (Earias vittella [20]) was 57.4 mg. It also gave a mortality (Earias vittella [21]) of 40%, a Time (Earias vittella [22]) of 5.6 days and an Activity (Earias vittella [23]) of 53.2 mg. For the same compound, the Activity (Earias vittella [24]) was 60.4%, the Activity (Spodoptera litura [25]) was 261.6 mg and the mortality at 5 µg/cm2 (Spodoptera litura [26]) was 24%. For the same compound, the Activity (Earias vittella [27]) was 79.76%, the Time (Earias vittella [28]) was 5.8 days and the mortality at 10 µg/cm2 (Spodoptera litura [29]) was 30%. It also gave an Activity (Earias vittella [30]) of 8%, a Time (Spodoptera litura [31]) of 14.5 days and an Activity (Earias vittella [32]) of 73%. The Time (Spodoptera litura [33]) was 6 days, the mortality at 10 µg/cm2 (Spodoptera litura [34]) was 36% and the Activity (Spodoptera litura [35]) was 73.4%. The Time (Spodoptera litura [36]) was 7.4 days, the Time (Earias vittella [37]) was 5.8 days and the Activity (Earias vittella [38]) was 52%. It also gave a Time (Earias vittella [39]) of 10.2 days and a Time (Spodoptera litura [40]) of 6.4 days.
